Data taken from ChEMBL document CHEMBL1671647, “In vitro activity of LK-157, a novel tricyclic carbapenem as broad-spectrum {beta}-lactamase inhibitor” (Antimicrob Agents Chemother, 2009).
pIC50: −log10 of the molar value. In brackets after ≈: the same amount, converted by molar mass.

Experiments:
Staphylococcus aureus [1] = test: Antibacterial activity against methicillin-resistant Staphylococcus aureus by broth microdilution method; type: functional
Procedure, shortened: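 CLSI broth microdilution MIC against clinical isolates. In β-lactam combinations the inhibitor was held constant at 4 μg/ml. Inoculum was prepared by direct colony suspension, final 5 × 10^5 CFU/ml.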

[2] = Inhibition of Enterobacter cloacae Beta-lactamase AmpC
Procedure, shortened: (§1)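 Purified β-lactamase (final 0.25 μg/ml) was preincubated with inhibitor for 10 min at 37°C in […] phosphate, pH 7, with 10% DMSO final. Prewarmed nitrocefin was then added (final […] as printed). A490 was read every 30 s for 10 min at 37°C to give initial rates. IC50 was fitted by sigmoidal nonlinear regression, from at least two independent experiments, with 95% CI.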

Citrobacter freundii = test: Antibacterial activity against Citrobacter freundii by broth microdilution method; type: functional
Procedure, shortened: (§2)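 Broth microdilution MICs per CLSI against clinical and ATCC isolates; stocks in distilled water, diluted with water or Mueller-Hinton broth, drug weights corrected for salt forms. Twofold series from 256 to 0.125 μg/ml or 25.6 to 0.0125 μg/ml. Inoculum 5 × 10^5 CFU/ml (final) by direct colony suspension. β-Lactamase inhibitors, when combined with a β-lactam, held constant at 4 μg/ml.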

[3] = Inhibition of Beta-lactamase TEM-1; procedure, shortened: as §1
Enterobacter cloacae = test: Antibacterial activity against Enterobacter cloacae by broth microdilution method; type: functional; procedure, shortened: as §2
Escherichia coli = test: Antibacterial activity against Escherichia coli by broth microdilution method; type: functional; procedure, shortened: as §2
Pseudomonas aeruginosa = test: Antibacterial activity against Pseudomonas aeruginosa by broth microdilution method; type: functional; procedure, shortened: as §2
Klebsiella sp. = test: Antibacterial activity against Klebsiella sp. by broth microdilution method; type: functional; procedure, shortened: as §2
Moraxella catarrhalis = test: Antibacterial activity against Moraxella catarrhalis by broth microdilution method; type: functional; procedure, shortened: as §2
Enterococcus sp. = test: Antibacterial activity against Enterococcus sp. by broth microdilution method; type: functional; procedure, shortened: as §2
[4] = Inhibition of Klebsiella pneumoniae Beta-lactamase SHV-1; procedure, shortened: as §1
Staphylococcus aureus [5] = test: Antibacterial activity against methicillin-susceptible Staphylococcus aureus by broth microdilution method; type: functional; procedure, shortened: as §2

Work on `C/C=C1/C(=O)N2C(C(=O)O)=C3[C@@H](OC)CCC[C@@H]3[C@H]12` yielded an MIC50 (Staphylococcus aureus [1]) greater than 256 µg/mL, an MIC90 (Staphylococcus aureus [1]) greater than 256 µg/mL and a pIC50 [2] of 7.21. It also gave an MIC (Citrobacter freundii) greater than 25.6 µg/mL, a pIC50 [3] of 7.26 and an MIC (Enterobacter cloacae) greater than 25.6 µg/mL. It also gave an MIC50 (Enterobacter cloacae) greater than 25.6 µg/mL, an MIC90 (Enterobacter cloacae) greater than 25.6 µg/mL and an MIC (Escherichia coli) greater than 25.6 µg/mL. The MIC50 (Escherichia coli) was greater than 25.6 µg/mL, the MIC90 (Escherichia coli) was greater than 25.6 µg/mL and the MIC (Pseudomonas aeruginosa) was greater than 25.6 µg/mL. It also gave an MIC (Klebsiella sp.) of 6.4 µg/mL (≈ 24.3 µM), an MIC50 (Klebsiella sp.) greater than 25.6 µg/mL and an MIC90 (Klebsiella sp.) greater than 25.6 µg/mL. The MIC50 (Moraxella catarrhalis) was 0.8 µg/mL (≈ 3.04 µM), the MIC90 (Moraxella catarrhalis) was 0.8 µg/mL (≈ 3.04 µM) and the MIC (Enterococcus sp.) was greater than 25.6 µg/mL. It also gave a pIC50 [4] of 6.82 and an MIC (Staphylococcus aureus [5]) of 0.8 µg/mL (≈ 3.04 µM).

Work on `O=C(O)[C@H]1/C(=C/CO)O[C@@H]2CC(=O)N21` [CLAVULANIC ACID] yielded a pIC50 [2] of 3.87, a pIC50 [3] of 7.52 and a pIC50 [4] of 7.55.

With `CC1(C)[C@H](C(=O)O)N2C(=O)C[C@H]2S1(=O)=O` [SULBACTAM] the pIC50 [2] was 4.92, the pIC50 [3] was 5.97 and the pIC50 [4] was 5.40.

`C[C@]1(Cn2ccnn2)[C@H](C(=O)O)N2C(=O)C[C@H]2S1(=O)=O` [TAZOBACTAM] showed a pIC50 [2] of 5.75 and a pIC50 [3] of 7.85.
